In the library only some 4.1% were active in any assay of this set; here they are far more common.
KCNQ1 block: inhibitors of human KCNQ1 channel, primary screen, cell-based, thallium flux, high-throughput; Potassium voltage-gated channel subfamily KQT member 1 (Homo sapiens), P51787; CHO-K1 KCNQ1, FluxOR thallium flux fluorescence; active compounds read high; B-score at 10 µM; 310,000 tested, 1.3% active; AID 2642, 2010;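 active = compounds whose thallium flux B-score, printed positive for inhibition, exceeds three library SD while starting fluorescence stays within three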;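 also: channel opened by potassium depolarization with thallium stimulus after 20 min compound exposure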
hERG protect: hERG rescue from dofetilide block, primary screen, cell-based, CHO-hERG, FluxOR thallium flux, dofetilide IC70; 310,000 tested, 0.51% active; activation (rescue from dofetilide block), less the hit threshold, % at 10 µM; Voltage-gated inwardly rectifying potassium channel KCNH2 (Homo sapiens), Q12809; dofetilide IC70 present;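 active = activation above the mean of controls blocked by dofetilide plus 5 SD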;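 also: thallium influx through hERG after potassium depolarization seen as dye fluorescence rise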
KCNQ1 act: potentiators or activators of KCNQ1 channel, primary screen, cell-based, thallium flux, high-throughput; 310,000 tested, 0.35% active; CHO-K1 KCNQ1, thallium flux FluxOR fluorescence; active compounds read high; B-score at 10 µM; Potassium voltage-gated channel subfamily KQT member 1 (Homo sapiens), P51787;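 active = fluorescence ratio B-score, a plate-corrected score, at least three library SD, with initial intensity B-score within 5 SD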
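assay system = KCNQ1-transfected CHO-K1 cells | medium = assay buffer with matched DMSO | probe or stimulus = depolarizing K+/Tl+ stimulus, K2SO4 and Tl2SO4 each 12.5 mM in 5x stock | dosing = single dose | incubation = dye 90 min, compound 20 min, room temperature | detection = kinetic FluxOR fluorescence, 10 s baseline plus 110 s post-stimulus | evaluation = ratio B score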
Cl transport mod: KCC2 cotransporter modulators, thallium flux, primary screen, cell-based, HEK293 KCC2, FluoZin-2 fluorescence, MLSMR; Solute carrier family 12 member 5 (Homo sapiens), Q9H2X9; KCC2 cells, thallium flux FluoZin-2 fluorescence; B-score of Tl+ flux slope (higher = more flux/activation; lower = inhibition) at 10 µM; 190,000 tested, 2.2% active;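 active = thallium flux slope and its plate-corrected score both differing from the plate sample mean at a set confidence after two filtering rounds, in either direction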;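 also: slope of fluorescence scaled to starting intensity during 10 to 20 s after thallium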
KCNK3 block: human KCNK3 channel inhibitors, primary screen, CHO cells, FluxOR thallium flux, B-score; B-score at 10 µM; FluxOR fluorescence; active compounds read low; Potassium channel subfamily K member 3 (Homo sapiens), O14649; 340,000 tested, 0.84% active;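 active = B-score under library mean minus 4 SD, starting fluorescence ratio at most library mean plus 5 SD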;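 also: more negative B-score means stronger inhibition of thallium flux through KCNK3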
Target sequence (O14649 whole entry, looked up): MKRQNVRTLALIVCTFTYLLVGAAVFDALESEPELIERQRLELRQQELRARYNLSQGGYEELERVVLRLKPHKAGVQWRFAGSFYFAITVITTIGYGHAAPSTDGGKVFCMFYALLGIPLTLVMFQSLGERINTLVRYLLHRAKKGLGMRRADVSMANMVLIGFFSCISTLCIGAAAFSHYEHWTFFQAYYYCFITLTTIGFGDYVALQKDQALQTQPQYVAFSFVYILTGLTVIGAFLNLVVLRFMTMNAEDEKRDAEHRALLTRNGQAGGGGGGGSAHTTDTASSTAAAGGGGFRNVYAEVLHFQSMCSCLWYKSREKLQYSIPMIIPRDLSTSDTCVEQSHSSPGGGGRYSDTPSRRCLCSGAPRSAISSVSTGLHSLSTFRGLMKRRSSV
KCNK9 inh: KCNK9 potassium channel inhibitors, primary screen, HEK293 cells, thallium flux. 310,000 tested, 1.2% active. AID 488922, 2010. B-score at 10 µM. FluxOR thallium flux fluorescence; active compounds read low;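 active = ratio B-score over 3 SD below the library mean, with starting fluorescence within 5 SD of its mean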;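 also: negative B-score means less thallium flux so channel inhibition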
Target sequence (Q9NPC2 whole entry, looked up): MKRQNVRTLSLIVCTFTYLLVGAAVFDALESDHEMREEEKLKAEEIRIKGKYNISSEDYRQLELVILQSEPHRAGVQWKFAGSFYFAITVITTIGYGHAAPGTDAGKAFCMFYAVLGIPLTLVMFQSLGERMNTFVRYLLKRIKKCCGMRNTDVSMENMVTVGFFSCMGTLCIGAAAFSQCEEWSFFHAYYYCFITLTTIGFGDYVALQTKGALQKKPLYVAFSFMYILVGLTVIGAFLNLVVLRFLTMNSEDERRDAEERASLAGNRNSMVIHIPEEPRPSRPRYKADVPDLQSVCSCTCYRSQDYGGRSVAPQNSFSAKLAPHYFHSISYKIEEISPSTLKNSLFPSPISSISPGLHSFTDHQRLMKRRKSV
KCNQ1 inh valid: KCNQ1 potassium channel inhibitors, confirmation, cell-based, Tl flux, duplicate. shares compounds with KCNQ1 block. KCNQ1 cell line, FluxOR thallium flux fluorescence. inhibition, % at 10 µM. 1,600 tested, 93% active;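 active = primary screen active, with duplicate mean exceeding buffer control mean plus 3 SD of buffer wells, cut at about 28% in these data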
CHO Tl flux: thallium flux effects in parental CHO cells, counter-screen for KCNQ1 inhibitor project, cell-based, Tl flux. shares compounds with KCNQ1 block. parental CHO-K1, FluxOR thallium flux fluorescence ratio; active compounds read low; zero means no signal rise above baseline. fluorescence ratio (Tl flux) at 10 µM. 1,600 tested, 21% active. AID 588366, 2011;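 active = mean of duplicate thallium-flux fluorescence ratios in parental host cells more than 5 SD below the buffer control mean, cut at about 0.38 in these data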;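 also: ratio is peak minus minimum fluorescence divided by baseline fluorescence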
KCNQ1 APC inh: KCNQ1 channel inhibitors, confirmation, orthogonal assay, cell-based, automated electrophysiology; shares compounds with KCNQ1 block; KCNQ1-CHO cells, automated patch clamp current; calls only at 10 µM; 490 tested, 20% active;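 active = KCNQ1 current drop exceeding 3 SD of negative control wells, seen in both duplicate runs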;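 also: steady state current during a 2 s step from -80 to +40 mV; negative values mean current inhibition and positive values mean potentiation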
KCNQ2 inh: KCNQ2 channel inhibition, selectivity assay for KCNQ1 inhibitor project, cell-based. shares compounds with KCNQ1 block. KCNQ2 cells, FluxOR thallium flux fluorescence. inhibition, % at 10 µM. 1,600 tested, 71% active;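 active = mean percent inhibition of the KCNQ2 thallium signal more than 5 SD above the buffer-only control wells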;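 also: KCNQ2 expressed in CHO cells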
KCNQ1-KCNE1 inh: KCNQ1/KCNE1 channel inhibition, selectivity assay for KCNQ1 inhibitor project, CHO-K1 cells, thallium flux, FluxOR | shares compounds with KCNQ1 block | FluxOR thallium flux fluorescence | inhibition, % at 10 µM | 1,600 tested, 77% active | AID 652147, 2013;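 active = mean percent inhibition of duplicate wells above the buffer-only control mean plus 3 SD of those controls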
Of the large screens only hits and unclear results are named; the others gave an inactive call (follow-up assays come after a bar, where shown).

O=C(O)c1sccc1NC(=O)c1c(Cl)cccc1Cl	none (no result: Cl transport mod)
O=C(O)c1ccccc1SCC(=O)N1CCOCC1	none
Cc1ccccc1C1C2=C(Nc3[nH]n(-c4ccccc4)c(=O)c31)c1ccccc1C2=O (stereo not drawn)	none (no result: KCNQ1 block, hERG protect, KCNQ1 act, KCNK3 block, KCNK9 inh)
O=C(CSc1nc2ccc(Nc3nc(N4CCOCC4)nc(N4CCOCC4)n3)cc2s1)Nc1ccccc1Cl	none (no result: Cl transport mod)
O=C(Nc1cccc(S(=O)(=O)N2CCCCC2)c1)Nc1ccc(Cl)cc1Cl	KCNQ1 block 7 | KCNQ1 inh valid 98 | CHO Tl flux inactive | KCNQ1 APC inh inactive | KCNQ2 inh 97% | KCNQ1-KCNE1 inh 70%
Nc1ccc(-c2c3ccc(=O)cc-3oc3cc(O)ccc23)cc1C(=O)O	KCNQ1 block 24 (no result: Cl transport mod) | KCNQ1 inh valid active | CHO Tl flux 0.0075 | KCNQ2 inh inactive | KCNQ1-KCNE1 inh inactive
CCN(CC)c1nc2ccccc2n(Cc2cccc(OC)c2)c1=O	KCNQ1 block 6 (no result: Cl transport mod) | KCNQ1 inh valid 109 | CHO Tl flux inactive | KCNQ1 APC inh inactive | KCNQ2 inh 99% | KCNQ1-KCNE1 inh 170%
CC1Sc2ccc(S(=O)(=O)N3CCC(C(=O)Nc4cccc(Cl)c4)CC3)cc2NC1=O (stereo not drawn)	KCNQ1 block 11 (no result: Cl transport mod) | KCNQ1 inh valid 149.5 | CHO Tl flux inactive | KCNQ2 inh 129.3% | KCNQ1-KCNE1 inh 159.5%
CCCNC(=O)C1(CC2CC(c3ccccc3)=NO2)CCNCC1 (stereo not drawn)	none (no result: Cl transport mod)
CCOC(=O)c1sc2nc(CC(=O)OC)nc(NCc3ccc(F)cc3)c2c1C	none
O=C(Nc1nnc(SCCC2OCCO2)s1)C1CC(=O)N(c2ccc(F)cc2)C1 (stereo not drawn)	none (no result: Cl transport mod)
CCN=C(NCC)SC1CC(=O)N(c2cccc(OC)c2)C1=O (stereo not drawn)	KCNQ1 block 11 | KCNQ1 inh valid 64 | CHO Tl flux inactive | KCNQ2 inh 71% | KCNQ1-KCNE1 inh 62%
O=C(CN(Cc1ccccc1Cl)C(=O)CCC(=O)Nc1nccs1)NCC1CCCO1 (stereo not drawn)	none (no result: Cl transport mod)
CN(C)CCNC(=O)c1ccc(Sc2ccc(Br)cc2)c([N+](=O)[O-])c1	KCNQ1 block 15 | KCNQ1 inh valid inactive | CHO Tl flux inactive | KCNQ2 inh inactive | KCNQ1-KCNE1 inh inactive
Cc1ccc(NC(=O)c2sc3nc(C)nc(N4CCN(c5ccccn5)CC4)c3c2C)c(C)c1	KCNQ1 block 8 | KCNQ1 inh valid 84 | CHO Tl flux inactive | KCNQ2 inh 97% | KCNQ1-KCNE1 inh 98%
CC(C(=O)NCc1ccccc1)N1C(=O)c2ccccc2C1=O (stereo not drawn)	KCNQ1 block 7 (no result: Cl transport mod) | KCNQ1 inh valid 28 | CHO Tl flux inactive | KCNQ2 inh inactive | KCNQ1-KCNE1 inh inactive
CCCCCC(=O)NC(=S)NC1C2CC3CC(C2)CC1C3 (stereo not drawn)	KCNQ1 block 7 | KCNQ1 inh valid 65.5 | CHO Tl flux inactive | KCNQ2 inh 78.7% | KCNQ1-KCNE1 inh 64.5%
CC(C)Cn1c(=O)c(C(=O)Nc2ccccc2S(N)(=O)=O)c(O)c2ccccc21	KCNQ1 block 8 | KCNQ1 inh valid 118 | CHO Tl flux inactive | KCNQ2 inh 63% | KCNQ1-KCNE1 inh 148%
Cc1ccc(OCC(=O)N/N=C\c2cccs2)c([N+](=O)[O-])c1	none
CCCc1cc(C(=O)N2CCN(C(c3ccccc3)c3ccccc3)CC2)no1	KCNQ1 block 10 | KCNQ1 inh valid 125.5 | CHO Tl flux inactive | KCNQ1 APC inh inactive | KCNQ2 inh 106.3% | KCNQ1-KCNE1 inh 162.5%
Cc1cc(NCC2CCCCC2)nc2ccccc12	KCNQ1 block 7 (no result: Cl transport mod) | KCNQ1 inh valid 68 | CHO Tl flux inactive | KCNQ2 inh inactive | KCNQ1-KCNE1 inh 66%
Cc1[nH]c(=O)[nH]c(=O)c1/C=N/NC(=O)[C@@H](N)CC(C)C	none
COc1ccccc1NC(C#N)c1ccccc1OCc1ccccc1 (stereo not drawn)	KCNQ1 block 7 | KCNQ1 inh valid 100 | CHO Tl flux inactive | KCNQ1 APC inh inactive | KCNQ2 inh 96% | KCNQ1-KCNE1 inh 135%
COC(=O)C1CCCCN1C(=O)c1cc(COc2cccc3cnccc23)on1 (stereo not drawn)	KCNQ1 block 9 (no result: Cl transport mod) | KCNQ1 inh valid 25 | CHO Tl flux inactive | KCNQ2 inh 75% | KCNQ1-KCNE1 inh inactive
CCOC(=O)CC1CCCCN1C(=O)c1cc(COc2cccc3cnccc23)on1 (stereo not drawn)	KCNQ1 block 11 (no result: Cl transport mod) | KCNQ1 inh valid 136 | CHO Tl flux inactive | KCNQ1 APC inh inactive | KCNQ2 inh 92% | KCNQ1-KCNE1 inh 58%
CCOc1ccc2oc(C(=O)N3CCN(c4ccccc4OCC)CC3)c(C)c2c1	KCNQ1 block 6 (no result: Cl transport mod) | KCNQ1 inh valid 125 | CHO Tl flux inactive | KCNQ1 APC inh inactive | KCNQ2 inh 131% | KCNQ1-KCNE1 inh active
Cc1ccc(N(C(=O)c2ccco2)C(C(=O)NC2CCCC2)c2ccco2)c(C)c1 (stereo not drawn)	KCNQ1 block 7 (no result: Cl transport mod) | KCNQ1 inh valid 81.5 | CHO Tl flux inactive | KCNQ2 inh 75.7% | KCNQ1-KCNE1 inh 61.0%
Cc1ccc(C(=O)N2CCN(c3ncccn3)CC2)c(C)c1	none (no result: Cl transport mod)
Cn1nccc1C(=O)NC1CCCc2c1cnn2-c1ccc(C(C)(C)C)cc1 (stereo not drawn)	KCNQ1 block 9 (no result: Cl transport mod) | KCNQ1 inh valid 94 | CHO Tl flux inactive | KCNQ1 APC inh inactive | KCNQ2 inh 93% | KCNQ1-KCNE1 inh 43%

High-throughput results deposited in PubChem BioAssay by several laboratories.
